Laboratory results reported in ChEMBL document CHEMBL1128722, “Mechanism-based isocoumarin inhibitors for human leukocyte elastase. Effect of the 7-amino substituent and 3-alkoxy group in 3-alkoxy-7-amino-4-chloroisocoumarins on inhibitory potency” (J Med Chem, 1995).

How the values were obtained:
[1] = target: T1, Chymotrypsin-like elastase family member 2A (Sus scrofa) (UniProt P08419); assay: The second order inactivation rate constant expressed as inhibition of porcine pancreatic elastase (PPE).Inhibitor concentrations were 0.04-2.0 mM
T1 sequence (whole entry): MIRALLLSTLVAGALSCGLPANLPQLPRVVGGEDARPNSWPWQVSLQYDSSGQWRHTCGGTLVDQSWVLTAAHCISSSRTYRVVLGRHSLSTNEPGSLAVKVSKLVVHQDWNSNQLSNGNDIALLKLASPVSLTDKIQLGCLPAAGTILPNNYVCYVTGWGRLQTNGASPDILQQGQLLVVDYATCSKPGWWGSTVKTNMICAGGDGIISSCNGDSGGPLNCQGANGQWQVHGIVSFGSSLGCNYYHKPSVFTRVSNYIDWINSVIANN

[2] = target: T2, Cathepsin G (Homo sapiens) (UniProt P08311); assay: Inhibition of cathepsin G at 35-710 uM
T2 sequence (whole entry): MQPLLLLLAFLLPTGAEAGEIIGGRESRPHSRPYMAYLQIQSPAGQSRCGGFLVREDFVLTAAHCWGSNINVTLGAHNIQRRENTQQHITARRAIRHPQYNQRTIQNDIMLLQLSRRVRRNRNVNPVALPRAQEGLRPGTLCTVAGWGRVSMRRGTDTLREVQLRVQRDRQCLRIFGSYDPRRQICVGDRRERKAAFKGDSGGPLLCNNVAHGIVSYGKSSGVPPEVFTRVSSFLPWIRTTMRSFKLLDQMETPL
In short: (§1)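 Kitz–Wilson incubation method. Enzyme was preincubated with inhibitor (added in DMSO) in 0.1 M HEPES, 0.5 M NaCl, pH 7.5, at 25 °C. Aliquots were taken over time and diluted into pNA substrate: HLE MeO-Suc-Ala-Ala-Pro-Val-pNA (0.2–0.5 mM), PPE Suc-Ala-Ala-Ala-pNA, ChT and Cat G Suc-Val-Pro-Phe-pNA (0.4–0.5 mM). Release was read at 410 nm. kobs/[I] from ln(v0/vt) vs time. Mean of two determinations. Fast rates measured with equimolar inhibitor and enzyme.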

[3] = target: T3, Neutrophil elastase (Homo sapiens) (UniProt P08246); assay: Second order inactivation rate constant for inhibition of human leukocyte elastase.
T3 sequence (whole entry): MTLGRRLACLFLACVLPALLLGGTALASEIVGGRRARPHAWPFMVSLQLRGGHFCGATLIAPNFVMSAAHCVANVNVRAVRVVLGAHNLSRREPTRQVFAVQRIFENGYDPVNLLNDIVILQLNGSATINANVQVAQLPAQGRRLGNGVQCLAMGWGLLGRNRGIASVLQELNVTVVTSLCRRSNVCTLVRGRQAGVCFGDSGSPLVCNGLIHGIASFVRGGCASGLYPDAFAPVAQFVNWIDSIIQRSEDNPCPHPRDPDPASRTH
In short: as §1

[4] = target: T3, Neutrophil elastase (Homo sapiens); assay: Inhibition of human leukocyte elastase.
In short: as §1

[5] = target: T3, Neutrophil elastase (Homo sapiens); assay: The second order inactivation rate constant expressed as inhibition of human leukocyte elastase (HLE). Inhibitor concentrations were 0.07-710 uM
In short: as §1

[6] = target: T2, Cathepsin G (Homo sapiens); assay: Inhibition of cathepsin G(Cat G) at 35-710 uM
In short: as §1

[7] = target: T3, Neutrophil elastase (Homo sapiens); assay: Inhibition of human leukocyte elastase(HLE) at 0.7-1.7 uM
In short: as §1

[8] = Half-life for hydrolysis was determined from kinetic constant.; format: ADME
In short: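 Spontaneous hydrolysis in 0.1 M HEPES, 0.5 M NaCl, pH 7.5, 10% v/v DMSO final, 25 °C. Inhibitor added from 2.9–5.0 mM DMSO stock. Ring opening followed as absorbance decrease at 385 nm (ε385 = 3300 M⁻¹ cm⁻¹). Half-life from the first-order rate. Two determinations, standard errors ±15% or less.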

SMILES | K obs / 1 [1] | K obs / 1 [5] | further results
CC(C)(C)CC(=O)Nc1ccc2c(Cl)c(OCCBr)oc(=O)c2c1 | 3650 M⁻¹ s⁻¹ | – | K obs / 1 [2]: 240 M⁻¹ s⁻¹
COCCOCCOc1oc(=O)c2cc(N)ccc2c1Cl | – | – | k obs / 1 [3]: 33 M⁻¹ s⁻¹; [I] [4]: 710 µM
O=C(NCc1ccccc1)Nc1ccc2c(Cl)c(OCCCBr)oc(=O)c2c1 | 13 M⁻¹ s⁻¹ | 15600 M⁻¹ s⁻¹ | inhibition [6]: 21%
COC(=O)CCC(=O)Nc1ccc2c(Cl)c(OCCBr)oc(=O)c2c1 | 1500 M⁻¹ s⁻¹ | – | –
CCCOc1oc(=O)c2cc(NC(=O)CCC)ccc2c1Cl | – | – | k obs / 1 [7]: > 120000 M⁻¹ s⁻¹
O=C(O)c1ccc(N/C(S)=N/c2ccc3c(Cl)c(OCCBr)oc(=O)c3c2)cc1 | – | > 390000 M⁻¹ s⁻¹ | K obs / 1 [2]: 450 M⁻¹ s⁻¹
O=C(CCc1ccccc1)Nc1ccc2c(Cl)c(OCCBr)oc(=O)c2c1 | 11 M⁻¹ s⁻¹ | – | –
CC(C)NC(=O)Nc1ccc2c(Cl)c(OCCBr)oc(=O)c2c1 | 4470 M⁻¹ s⁻¹ | 646000 M⁻¹ s⁻¹ | K obs / 1 [2]: 77 M⁻¹ s⁻¹
C[C@H](NC(=O)Nc1ccc2c(Cl)c(OCCBr)oc(=O)c2c1)c1cccc2ccccc12 | 40 M⁻¹ s⁻¹ | 170000 M⁻¹ s⁻¹ | –
CC(C)(C)OC(=O)N[C@@H](Cc1c[nH]c2ccccc12)C(=O)Nc1ccc2c(Cl)c(OCCBr)oc(=O)c2c1 | 12 M⁻¹ s⁻¹ | 170000 M⁻¹ s⁻¹ | half-life [8]: 26 h
CCCOc1oc(=O)c2cc(NC(=O)[C@@H](NC(=O)OC(C)(C)C)C(C)C)ccc2c1Cl | – | – | k obs / 1 [7]: 64000 M⁻¹ s⁻¹
O=C(Nc1ccccc1)Nc1ccc2c(Cl)c(OCCCBr)oc(=O)c2c1 | 4 M⁻¹ s⁻¹ | – | inhibition [6]: 17%
Cc1ccc(C(=O)N[C@@H](Cc2ccccc2)C(=O)Nc2ccc3c(Cl)c(OCCBr)oc(=O)c3c2)cc1 | 32 M⁻¹ s⁻¹ | 49000 M⁻¹ s⁻¹ | –
COC(=O)CCCC(=O)Nc1ccc2c(Cl)c(OCCBr)oc(=O)c2c1 | 2730 M⁻¹ s⁻¹ | > 170000 M⁻¹ s⁻¹ | –
CCCOc1oc(=O)c2cc(NC(=O)CCc3ccccc3)ccc2c1Cl | – | – | k obs / 1 [7]: > 250000 M⁻¹ s⁻¹
CC(C)(C)NC(=O)Nc1ccc2c(Cl)c(OCCBr)oc(=O)c2c1 | 6600 M⁻¹ s⁻¹ | – | K obs / 1 [2]: 56 M⁻¹ s⁻¹
O=C(N[C@@H](Cc1ccccc1)C(=O)Nc1ccc2c(Cl)c(OCCBr)oc(=O)c2c1)c1ccccc1 | 11 M⁻¹ s⁻¹ | 30000 M⁻¹ s⁻¹ | –
CCCOc1oc(=O)c2cc(NC(=O)c3cccc([N+](=O)[O-])c3)ccc2c1Cl | – | – | k obs / 1 [7]: > 210000 M⁻¹ s⁻¹
COCCOc1oc(=O)c2cc(N)ccc2c1Cl | – | – | k obs / 1 [3]: 390 M⁻¹ s⁻¹; [I] [4]: 7.8 µM
O=C(O)CCC(=O)N[C@@H](Cc1ccccc1)C(=O)Nc1ccc2c(Cl)c(OCCBr)oc(=O)c2c1 | 1900 M⁻¹ s⁻¹ | 40000 M⁻¹ s⁻¹ | half-life [8]: 2.5 h
CCCOc1oc(=O)c2cc(NC(=O)CSC)ccc2c1Cl | – | – | k obs / 1 [7]: > 150000 M⁻¹ s⁻¹
CCCOc1oc(=O)c2cc(NC(=O)CC(C)C)ccc2c1Cl | – | – | k obs / 1 [7]: > 220000 M⁻¹ s⁻¹
C[C@@H](OC(=O)Nc1ccccc1)C(=O)Nc1ccc2c(Cl)c(OCCBr)oc(=O)c2c1 | 13 M⁻¹ s⁻¹ | 140000 M⁻¹ s⁻¹ | half-life [8]: 6.4 h
O=C(NCc1ccccc1)Nc1ccc2c(Cl)c(OCCBr)oc(=O)c2c1 | 3010 M⁻¹ s⁻¹ | 480000 M⁻¹ s⁻¹ | inhibition [6]: 23%
C[C@H](NC(=O)Nc1ccc2c(Cl)c(OCCBr)oc(=O)c2c1)c1ccccc1 | 9900 M⁻¹ s⁻¹ | > 440000 M⁻¹ s⁻¹ | K obs / 1 [2]: 77 M⁻¹ s⁻¹

SMILES | K obs / 1 [1] | K obs / 1 [5] | further results
O=C(Nc1ccc2c(Cl)c(OCCBr)oc(=O)c2c1)Nc1cccc2ccccc12 | 76 M⁻¹ s⁻¹ | 390000 M⁻¹ s⁻¹ | inhibition [6]: 22%
O=C(O)c1cccc(N/C(S)=N/c2ccc3c(Cl)c(OCCBr)oc(=O)c3c2)c1 | – | > 240000 M⁻¹ s⁻¹ | K obs / 1 [2]: 320 M⁻¹ s⁻¹
CC(C)(C)OC(=O)N[C@@H](Cc1ccccc1)C(=O)Nc1ccc2c(Cl)c(OCCBr)oc(=O)c2c1 | 50 M⁻¹ s⁻¹ | 146000 M⁻¹ s⁻¹ | inhibition [6]: 19%
O=c1oc(OCCBr)c(Cl)c2ccc(N[N+](=O)[O-])cc12 | 6330 M⁻¹ s⁻¹ | 65600 M⁻¹ s⁻¹ | K obs / 1 [2]: 710 M⁻¹ s⁻¹
CC(C)Oc1oc(=O)c2cc(N)ccc2c1Cl | – | – | k obs / 1 [3]: 2000 M⁻¹ s⁻¹; [I] [4]: 26 µM
O=C1CC(c2ccccc2)CC(=O)N1c1ccc2c(Cl)c(OCCBr)oc(=O)c2c1 | 75 M⁻¹ s⁻¹ | 85000 M⁻¹ s⁻¹ | half-life [8]: > 48 h
C[C@H](NC(=O)OC(C)(C)C)C(=O)N[C@@H](C)C(=O)Nc1ccc2c(Cl)c(OCCBr)oc(=O)c2c1 | 1670 M⁻¹ s⁻¹ | 230000 M⁻¹ s⁻¹ | K obs / 1 [2]: 46 M⁻¹ s⁻¹
C[C@@H](NC(=O)Nc1ccc2c(Cl)c(OCCBr)oc(=O)c2c1)c1ccccc1 | 2660 M⁻¹ s⁻¹ | > 570000 M⁻¹ s⁻¹ | inhibition [6]: 21%
CCCOc1oc(=O)c2cc(N)ccc2c1Cl | – | – | half-life [8]: 4.6 h; k obs / 1 [3]: 54000 M⁻¹ s⁻¹; [I] [4]: 2.6 µM
Cc1cccc(C(=O)N[C@@H](Cc2ccccc2)C(=O)Nc2ccc3c(Cl)c(OCCBr)oc(=O)c3c2)c1 | 3500 M⁻¹ s⁻¹ | 31000 M⁻¹ s⁻¹ | –
C[C@@H](NC(=O)Nc1ccc2c(Cl)c(OCCBr)oc(=O)c2c1)c1cccc2ccccc12 | 20 M⁻¹ s⁻¹ | 310000 M⁻¹ s⁻¹ | half-life [8]: > 48 h
O=C(Nc1ccc2c(Cl)c(OCCBr)oc(=O)c2c1)NC(c1ccccc1)c1ccccc1 | 6 M⁻¹ s⁻¹ | 4410 M⁻¹ s⁻¹ | –
O=C(Nc1ccccc1)Nc1ccc(C(=O)NC(Cc2ccccc2)C(=O)Nc2ccc3c(Cl)c(OCCBr)oc(=O)c3c2)cc1 (centres undefined) | 130 M⁻¹ s⁻¹ | 6100 M⁻¹ s⁻¹ | –
CC(Br)COc1oc(=O)c2cc(N)ccc2c1Cl (centres undefined) | 62 M⁻¹ s⁻¹ | 24000 M⁻¹ s⁻¹ | K obs / 1 [2]: 150 M⁻¹ s⁻¹
O=C(Cc1ccccc1)Nc1ccc2c(Cl)c(OCCBr)oc(=O)c2c1 | 4950 M⁻¹ s⁻¹ | 480000 M⁻¹ s⁻¹ | K obs / 1 [2]: 70 M⁻¹ s⁻¹
O=c1oc(OCCBr)c(Cl)c2ccc(NC(=S)Nc3ccccc3)cc12 | 1250 M⁻¹ s⁻¹ | > 480000 M⁻¹ s⁻¹ | K obs / 1 [2]: 200 M⁻¹ s⁻¹
CCCOc1oc(=O)c2cc(NC(=O)OCC)ccc2c1Cl | – | – | k obs / 1 [7]: > 180000 M⁻¹ s⁻¹
CC(Br)COc1oc(=O)c2cc([N+](=O)[O-])ccc2c1Cl (centres undefined) | 1060 M⁻¹ s⁻¹ | – | K obs / 1 [2]: 1660 M⁻¹ s⁻¹
O=C(Nc1ccccc1)Nc1cccc(C(=O)NC(Cc2ccccc2)C(=O)Nc2ccc3c(Cl)c(OCCBr)oc(=O)c3c2)c1 (centres undefined) | 300 M⁻¹ s⁻¹ | 21000 M⁻¹ s⁻¹ | –
CCCOc1oc(=O)c2cc(NC(C)=O)ccc2c1Cl | – | – | k obs / 1 [7]: > 190000 M⁻¹ s⁻¹
CC(C)COc1oc(=O)c2cc(N)ccc2c1Cl | – | – | k obs / 1 [3]: 2700 M⁻¹ s⁻¹; [I] [4]: 50 µM
CC(C)(C)OC(=O)N[C@H](Cc1ccccc1)C(=O)Nc1ccc2c(Cl)c(OCCBr)oc(=O)c2c1 | 30 M⁻¹ s⁻¹ | 160000 M⁻¹ s⁻¹ | inhibition [6]: 19%
CC(=O)Nc1ccc2c(Cl)c(OCCCBr)oc(=O)c2c1 | 24 M⁻¹ s⁻¹ | 24400 M⁻¹ s⁻¹ | K obs / 1 [2]: 170 M⁻¹ s⁻¹
O=C(Cc1ccccc1)Nc1ccc2c(Cl)c(OCCCBr)oc(=O)c2c1 | 28 M⁻¹ s⁻¹ | 32400 M⁻¹ s⁻¹ | inhibition [6]: 28%
